Only some compounds are listed: those with a hit (about 0.77% of all), similar ones and a draw of the others.
bIAP inh = blocks bovine intestinal alkaline phosphatase activity. purified bovine IAP, CDP-star luminescence, 30 min. inhibition, % at 20 µM. 190,000 tested, under 10 active. AID 1019;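 active = over 50% inhibition of intestinal alkaline phosphatase at 20 µM in the single-dose screen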
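System: Purified bovine intestinal alkaline phosphatase (IAP) enzyme | Input: IAP diluted 1/65,000,000 in the well | Also added: CDP-star chemiluminescent phosphatase substrate, 30 µM final | Dosing: 20 µM single dose | Times: Enzyme reaction for 30 min at room temperature | Detection: Luminescence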
hIAP act = human IAP activation; P09923; purified human IAP, CDP-Star luminescence, 30 min; active compounds read high; 1 = vehicle-only enzyme, 0 = enzyme-free background; activation factor at 10 µM; 330,000 tested, 0.16% active;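 active = activation factor of the enzyme at least 2-fold when tested at 20 µM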
Target sequence (P09923 whole entry, looked up): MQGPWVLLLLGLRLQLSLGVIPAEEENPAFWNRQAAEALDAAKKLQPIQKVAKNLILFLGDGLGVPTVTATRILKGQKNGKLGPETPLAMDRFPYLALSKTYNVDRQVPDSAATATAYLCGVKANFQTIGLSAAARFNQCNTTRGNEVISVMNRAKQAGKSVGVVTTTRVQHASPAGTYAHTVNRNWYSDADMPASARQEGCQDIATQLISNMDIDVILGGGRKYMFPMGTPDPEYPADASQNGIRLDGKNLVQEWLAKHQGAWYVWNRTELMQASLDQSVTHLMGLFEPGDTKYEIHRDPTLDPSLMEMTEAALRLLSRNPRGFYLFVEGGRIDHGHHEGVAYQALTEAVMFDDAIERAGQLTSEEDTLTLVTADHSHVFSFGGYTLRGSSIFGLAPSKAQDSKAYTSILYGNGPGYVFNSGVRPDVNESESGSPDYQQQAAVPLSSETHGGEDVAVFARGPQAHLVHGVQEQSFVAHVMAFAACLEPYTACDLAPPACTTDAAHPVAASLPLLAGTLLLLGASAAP
mIAP act = mouse IAP activation; 330,000 tested, 0.24% active; AID 2805; activation factor at 10 µM; muIAP, CDP-Star luminescence, 30 min; active compounds read high; 1 = vehicle-only enzyme signal, 0 = enzyme-free wells;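 active = activation factor of at least 2 at 20 µM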
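System: mouse IAP enzyme. Reagent: CDP-Star chemiluminescent phosphatase substrate. Benchmarks: DMSO wells, no-enzyme wells. Times: 30 min enzyme-substrate-compound incubation at room temperature. Detection: luminescence from enzymatic CDP-Star hydrolysis. Doses: test compounds delivered from DMSO solution.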
hIAP inh = blocks human intestinal alkaline phosphatase; AID 2544; 330,000 tested, 0.12% active; purified IAP, CDP-Star luminescence, 30 min; inhibition, % at 10 µM;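 active = inhibition reaching a set limit with compound at 10 µM in the primary screen, cut at about 35% in these data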;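 also: plate controls were DMSO wells with enzyme for no effect and no-enzyme buffer wells for full effect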
mIAP inh = mouse IAP inhibition. 330,000 tested, 0.2% active. AID 2806. purified mouse IAP, CDP-Star luminescence, 30 min. inhibition, % at 10 µM;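 active = inhibition of at least 40% at 10 µM in the primary screen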;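 also: plate controls were DMSO with enzyme for no effect and no enzyme wells for full effect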
bIAP act = increases bovine intestinal alkaline phosphatase activity. activation factor at 20 µM. 200,000 tested, 0.17% active. AID 1016. purified bovine IAP, CDP-star luminescence, 30 min; active compounds read high; fold of DMSO-control signal, blank-subtracted;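 active = activation factor of 2 or more at 20 µM, a signal rise over negative controls twice the positive control's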
* hit, by the source's call; i = inactive; / = no result given.

SMILES	bIAP inh	hIAP act	mIAP act	hIAP inh	mIAP inh	bIAP act
Cc1cccc(NC(=O)COC(=O)c2ccccc2-c2nc3ccccc3s2)c1C	-421.1	0.893	1	10.7	-0.2	5.2*
CCOC(=O)c1c(N)sc(=S)c2c1CCC2	5.6	0.962	0.589	3.8	41.1*	0.9
COc1ccc(CCNC(=O)c2cc(-c3ccccc3)c(N3CCOCC3)s2)cc1OC	/	1.43	2.15*	-43.3	-115.2	/
Fc1cccc(/C=N/Nc2cc(N3CCOCC3)ncn2)c1	/	1.03	0.942	-2.8	5.8	/
CCC(C)N(C(=O)Cn1nnc2ccccc21)C(C(=O)Nc1ccc(F)cc1)c1cccc(OC)c1 (stereo unspecified)	-30.3	1.16	2.31*	-15.8	-130.6	1.3
COc1cc2nc(SCC(=O)NCCc3ccccc3)n(Cc3ccco3)c(=O)c2cc1OC	-95.5	0.956	0.876	4.4	12.4	2*
O=C(Nc1cccc(C(F)(F)F)c1)Nc1ccc(N2CCCC2)c(S(=O)(=O)Nc2ccccc2Cl)c1	30.3	1.12	2.1*	-12.1	-109.7	0.7
CC(=O)NNc1ncnc2c1cnn2-c1ccc(C)cc1	-27.7	3.06*	0.815	-206.1	18.5	1.3
O=C(/C=C/c1ccc([N+](=O)[O-])cc1)NCc1cccs1	-387.0	1.2	1.1	-20.0	-9.9	4.9*
COc1cccc(/C=C2/SC(=S)N(CC(=O)NNC(=O)c3ccccc3O)C2=O)c1	/	1.97	0.75	-96.6	25.0	/
COCCCNC(=O)CN(c1ccc(F)cc1)S(=O)(=O)c1ccc2c(c1)OCCO2	/	1.06	0.94	-6.3	6.0	/
C/C=C\C(=O)Nc1cccc(C2=NOC3(C2)C[C@@H](C(N)=O)N(C(=O)c2ccccc2)C3)c1 (stereo partly specified)	/	0.916	0.565	8.4	43.5*	/
Cc1ccc(N(CC(O)CN2C(=O)NC(C)(C)C2=O)S(=O)(=O)c2ccc(C)cc2)cc1 (stereo unspecified)	/	0.927	1.04	7.3	-4.2	/
O=C(N/N=C/C=C/c1ccccc1)c1n[nH]c2c1CCC2	-38.6	2.08*	1.07	-107.7	-6.7	1.4
CCCCOC(=O)c1ccc(NC(=O)Nc2ccc(OC)c(OC)c2)cc1	19.3	1.28	2.15*	-28.2	-115.3	0.8
CC(C)N1CCN(Cc2cc3ccccc3[nH]2)CC1CCO (stereo unspecified)	/	1.26	1.02	-26.3	-2.2	/
Cc1cc(C(=O)C(=O)O)c(C)n1-c1ccc(Cl)c(Cl)c1	-146.5	1.08	1.01	-8.0	-1.2	2.5*
O=C(Nc1ccccc1)Nc1ccccc1Br	-1.6	1.17	1.52	-16.5	-52.5	1
COc1ccc([C@H]2CC(=O)C=C(c3cccc(C(C)C)c3)C2)cc1OC	/	0.847	0.878	15.3	12.2	/
Cc1ccc(-n2c(C)cc(C3N=C(N)Nc4nc5ccccc5n43)c2C)c(C)c1 (stereo unspecified)	i	1.18	1.84	-18.1	-84.3	7*
Cc1cc(F)ccc1S(=O)(=O)Nc1ccccc1C(=O)Nc1ncn[nH]1	-60.9	1.09	0.926	-8.9	7.4	1.6
CCOC(=O)c1c(NC(=O)CN2CCCCC2)sc2c1CCC(C=O)=C2Cl	8.3	0.918	0.514	8.2	48.6*	0.9
Nc1c(C(=O)N/N=C/c2cccnc2)oc2nc(-c3ccccc3)cc(-c3ccco3)c12	/	1.01	0.928	-0.6	7.2	/
CC(C)(C)OC(=O)[C@H](Cc1ccccc1)NC(=O)c1nc[nH]c1C(=O)N1CCN(C(=O)OC(C)(C)C)CC1	/	1.35	0.586	-35.5	41.4*	/
O=C(Nc1ccc(F)cc1)Nc1cc(S(=O)(=O)N2CCOCC2)ccc1N1CCCC1	-63.2	1.08	1.71	-7.7	-71.4	1.6
SMILES	bIAP inh	hIAP act	mIAP act	hIAP inh	mIAP inh	bIAP act
O=C(COC(=O)CCS(=O)(=O)c1ccccc1)Nc1ccc(N2CCCCC2)cc1	/	0.958	1.03	4.2	-3.1	/
COc1cccc(CN2CCC(n3nccc3NC(=O)CCCc3ccccc3)CC2)c1O	/	1.63	1.39	-62.6	-38.5	/
CC(C)(C)N1CCC1CN (stereo unspecified)	/	1.09	1.07	-8.9	-7.1	/
Cc1cccc(C(=O)NNc2ncnc3c2cnn3C)c1	-48.4	2.13*	0.997	-113.2	0.3	1.5
C[C@@H]1CN([C@@H](C)CO)C(=O)Cc2cc(NC(=O)Nc3cccc4ccccc34)ccc2O[C@@H]1CN(C)S(C)(=O)=O	/	0.874	2.27*	12.6	-127.0	/
COCCNS(=O)(=O)c1ccc2c(c1)oc(=O)c1cc(S(=O)(=O)NCCOC)ccc12	-1.5	1.11	0.997	-10.6	0.3	1

Screening results: PubChem, Sanford-Burnham Center for Chemical Genomics
